Measured values as given in ChEMBL document CHEMBL5331128, “Alicyclic Ring Size Variation of 4-Phenyl-2-naphthoic Acid Derivatives as P2Y14 Receptor Antagonists” (J Med Chem, 2023).
Activity calls are given as the source filed them.

What was measured:
P2Y purinoceptor 14 [1] = target: T1, P2Y purinoceptor 14 (Homo sapiens, UniProt Q15391); test: Displacement of fluorescent tracer 4-(4-(1-(4-(1-(6-(3-carboxylato-4-(3-iminio-3H-xanthen-9-yl)benzamido)hexyl)-4,5-dihydro-1H-pyrrol-3-yl)butyl)piperidin-1-ium-4-yl)phenyl)-7-(4-(trifluoromethyl)phenyl)-2-naphthoate from human P2Y14R stably expressed in CHO cells assessed as inhibition constant by flow cytometry; assay type: cell-based
T1 sequence (Q15391 whole entry): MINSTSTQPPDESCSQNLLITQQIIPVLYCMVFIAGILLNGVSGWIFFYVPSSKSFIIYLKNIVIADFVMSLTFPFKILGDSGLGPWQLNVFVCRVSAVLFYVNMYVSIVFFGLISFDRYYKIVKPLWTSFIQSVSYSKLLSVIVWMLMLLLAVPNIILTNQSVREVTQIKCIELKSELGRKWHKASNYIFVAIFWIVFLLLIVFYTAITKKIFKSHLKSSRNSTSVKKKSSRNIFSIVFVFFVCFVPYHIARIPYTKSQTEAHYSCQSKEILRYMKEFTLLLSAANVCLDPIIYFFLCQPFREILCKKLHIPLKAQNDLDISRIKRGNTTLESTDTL
Method in brief: (§1)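 Whole-cell competitive binding: CHO cells expressing hP2Y14R (or HEK-293 cells expressing mP2Y14R) incubated with AlexaFluor488-labelled antagonist tracer at 20 nM.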

P2Y purinoceptor 14 [2] = target: T1, P2Y purinoceptor 14; test: Displacement of fluorescent tracer 4-(4-(1-(4-(1-(6-(3-carboxylato-4-(3-iminio-3H-xanthen-9-yl)benzamido)hexyl)-4,5-dihydro-1H-pyrrol-3-yl)butyl)piperidin-1-ium-4-yl)phenyl)-7-(4-(trifluoromethyl)phenyl)-2-naphthoate from human P2Y14R stably expressed in CHO cells by flow cytometry; assay type: cell-based; method in brief: as §1
[3] = Lipophilicity, log D of compound at pH 7.4 incubated for 20 hrs by HPLC analysis; assay type: physicochemical; conditions: buffer
[4] = Stability in human plasma assessed as half life at 1 uM and measured at 120 mins by LC-MS/MS analysis; assay type: ADME, cell-free
[5] = Stability in mouse plasma assessed as half life at 1 uM and measured at 120 mins by LC-MS/MS analysis; assay type: ADME, cell-free
Mus musculus [6] = test: Antiallodynic activity in CCI surgery neuropathic pain Hsd:ICR mouse model assessed as reversal of mechano-allodynia by measuring paw withdrawal threshold at 10 micromol/kg,po and measured at 1 hrs by von frey test; assay type: functional, organism-based; conditions: dose 10.0 µmol/kg
Method in brief: (§2)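 CCI neuropathic pain in adult male CD-1 mice. Single oral gavage dose of 10 μmol/kg on day 7 post-surgery. Vehicle 5% DMSO + 10% (Kolliphor HS 15:DMSO 5:95) in 0.5% methylcellulose, 0.2 mL. Von Frey paw withdrawal threshold on both hindpaws. Mean ± SD; two-way ANOVA with Dunnett's test.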

[7] = target: T2, Alpha-1B adrenergic receptor (Homo sapiens, UniProt P35368); test: Displacement of [3H]-Prazosin from human adrenergic alpha1B receptor assessed as inhibition constant by radioligand displacement assay
T2 sequence (P35368 whole entry): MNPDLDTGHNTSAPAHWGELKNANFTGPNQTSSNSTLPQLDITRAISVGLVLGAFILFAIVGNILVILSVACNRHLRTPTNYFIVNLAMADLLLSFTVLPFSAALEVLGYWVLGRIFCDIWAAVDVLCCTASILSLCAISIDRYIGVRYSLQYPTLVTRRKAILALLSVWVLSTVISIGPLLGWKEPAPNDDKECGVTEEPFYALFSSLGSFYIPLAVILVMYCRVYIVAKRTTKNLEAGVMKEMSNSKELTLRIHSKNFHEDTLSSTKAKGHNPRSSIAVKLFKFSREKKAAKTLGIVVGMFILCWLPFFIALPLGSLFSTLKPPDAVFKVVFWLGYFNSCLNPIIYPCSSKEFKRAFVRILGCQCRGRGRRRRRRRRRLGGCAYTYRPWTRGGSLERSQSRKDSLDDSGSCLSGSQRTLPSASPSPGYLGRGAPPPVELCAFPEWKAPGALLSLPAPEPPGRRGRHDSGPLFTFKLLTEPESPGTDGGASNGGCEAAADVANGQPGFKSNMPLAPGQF

[8] = target: 5-hydroxytryptamine receptor 1B (Homo sapiens, UniProt P28222); test: Displacement of [3H]-5-CT from human 5-HT1B receptor assessed as inhibition constant by radioligand displacement assay
Histamine H1 receptor = Histamine H1 receptor (Homo sapiens, UniProt P35367); test: Displacement of [3H]-Pyrilamine from human histamine H1 receptor assessed as inhibition constant by radioligand displacement assay
[9] = Selectivity ratio, ratio of IC50 for displacement of fluorescent tracer 4-(4-(1-(4-(1-(6-(3-carboxylato-4-(3-iminio-3H-xanthen-9-yl)benzamido)hexyl)-4,5-dihydro-1H-pyrrol-3-yl)butyl)piperidin-1-ium-4-yl)phenyl)-7-(4-(trifluoromethyl)phenyl)-2-naphthoate from mouse P2Y14R stably expressed in human HEK293 cells to IC50 for displacement of fluorescent tracer 4-(4-(1-(4-(1-(6-(3-carboxylato-4-(3-iminio-3H-xanthen-9-yl)benzamido)hexyl)-4,5-dihydro-1H-pyrrol-3-yl)butyl)piperidin-1-ium-4-yl)phenyl)-7-(4-(trifluoromethyl)phenyl)-2-naphthoate from human P2Y14R stably expressed in CHO cells; assay type: cell-based
[10] = target: Sigma intracellular receptor 2 (Homo sapiens, UniProt Q5BJF2); test: Displacement of [3H]-DTG from human sigma 2 receptor assessed as inhibition constant by radioligand displacement assay
[11] = target: T3, Muscarinic acetylcholine receptor M5 (Homo sapiens, UniProt P08912); test: Displacement of […] from human muscarinic M5 receptor assessed as inhibition constant by radioligand displacement assay
T3 sequence (P08912 whole entry): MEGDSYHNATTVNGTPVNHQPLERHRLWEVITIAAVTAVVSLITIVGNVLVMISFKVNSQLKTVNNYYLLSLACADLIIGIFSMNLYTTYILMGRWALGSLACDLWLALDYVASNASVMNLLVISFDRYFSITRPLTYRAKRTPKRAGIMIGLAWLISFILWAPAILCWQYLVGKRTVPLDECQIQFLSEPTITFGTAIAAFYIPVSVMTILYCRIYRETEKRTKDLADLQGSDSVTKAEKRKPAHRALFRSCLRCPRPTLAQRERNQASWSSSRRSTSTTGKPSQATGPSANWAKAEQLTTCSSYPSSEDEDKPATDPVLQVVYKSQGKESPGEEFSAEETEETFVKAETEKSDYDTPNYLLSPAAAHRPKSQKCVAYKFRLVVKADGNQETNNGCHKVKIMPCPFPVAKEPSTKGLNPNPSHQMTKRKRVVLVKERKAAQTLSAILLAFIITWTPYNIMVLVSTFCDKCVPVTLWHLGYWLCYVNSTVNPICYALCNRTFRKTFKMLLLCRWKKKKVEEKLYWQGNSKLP

P2Y purinoceptor 14 [12] = target: T4, P2Y purinoceptor 14 (Mus musculus, UniProt Q9ESG6); test: Displacement of fluorescent tracer 4-(4-(1-(4-(1-(6-(3-carboxylato-4-(3-iminio-3H-xanthen-9-yl)benzamido)hexyl)-4,5-dihydro-1H-pyrrol-3-yl)butyl)piperidin-1-ium-4-yl)phenyl)-7-(4-(trifluoromethyl)phenyl)-2-naphthoate from mouse P2Y14R stably expressed in human HEK293 cells by flow cytometry; assay type: cell-based
T4 sequence (Q9ESG6 whole entry): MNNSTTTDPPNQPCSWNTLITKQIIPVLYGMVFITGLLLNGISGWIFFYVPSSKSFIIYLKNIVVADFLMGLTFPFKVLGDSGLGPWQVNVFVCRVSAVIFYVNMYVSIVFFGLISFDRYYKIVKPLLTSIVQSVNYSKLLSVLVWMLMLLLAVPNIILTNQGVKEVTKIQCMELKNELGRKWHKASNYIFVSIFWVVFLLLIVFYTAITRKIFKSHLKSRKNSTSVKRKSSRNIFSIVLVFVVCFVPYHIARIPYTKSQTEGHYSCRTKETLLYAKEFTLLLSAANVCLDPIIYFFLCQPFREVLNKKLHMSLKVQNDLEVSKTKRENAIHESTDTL
Method in brief: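 Whole-cell competitive binding: CHO cells expressing hP2Y14R (or HEK-293 cells expressing mP2Y14R) incubated with AlexaFluor488-labelled antagonist tracer at 20 nM. […] Ki derived by dividing IC50 by 1.72.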

[13] = target: Beta-3 adrenergic receptor (Homo sapiens, UniProt P13945); test: Displacement of [125I]-Pindolol from human adrenergic beta3 receptor assessed as inhibition constant by radioligand displacement assay
Mus musculus [14] = test: Antiallodynic activity in CCI surgery neuropathic pain Hsd:ICR mouse model assessed as reversal of mechano-allodynia by measuring paw withdrawal threshold at 10 micromol/kg,po and measured upto 6 hrs by von frey test; assay type: functional, organism-based; conditions: dose 10.0 µmol/kg; method in brief: as §2
Mus musculus [15] = test: Antiallodynic activity in CCI surgery neuropathic pain Hsd:ICR mouse model assessed as reversal of mechano-allodynia by measuring paw withdrawal threshold at 10 micromol/kg,ip and measured upto 5 days by von frey test; assay type: functional, organism-based; conditions: dose 10.0 µmol/kg, time <= 5.0 day
Method in brief: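 CCI neuropathic pain in adult male Hsd:ICR (CD-1) mice (20–30 g). Single i.p. injection on day 7 after sciatic nerve constriction, at peak pain. Vehicle 10% (Kolliphor HS 15:DMSO 5:95) in saline, 0.2 mL. Paw withdrawal threshold by von Frey filaments on ipsilateral and contralateral hindpaws. Mean ± SD; two-way ANOVA with Dunnett's test versus day 0 and day 7.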

Chain of 5-hydroxytryptamine receptor 1B (P28222 whole entry): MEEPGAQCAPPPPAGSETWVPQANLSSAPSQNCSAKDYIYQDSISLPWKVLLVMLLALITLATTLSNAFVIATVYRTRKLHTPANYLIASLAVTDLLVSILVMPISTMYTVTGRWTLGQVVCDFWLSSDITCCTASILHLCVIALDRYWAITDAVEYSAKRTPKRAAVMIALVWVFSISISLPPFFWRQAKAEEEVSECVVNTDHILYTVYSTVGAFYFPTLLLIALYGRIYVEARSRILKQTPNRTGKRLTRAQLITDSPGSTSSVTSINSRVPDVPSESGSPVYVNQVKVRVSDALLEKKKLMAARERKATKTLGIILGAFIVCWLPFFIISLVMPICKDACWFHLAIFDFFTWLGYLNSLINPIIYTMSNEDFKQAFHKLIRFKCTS
Chain of Sigma intracellular receptor 2 (Q5BJF2 whole entry): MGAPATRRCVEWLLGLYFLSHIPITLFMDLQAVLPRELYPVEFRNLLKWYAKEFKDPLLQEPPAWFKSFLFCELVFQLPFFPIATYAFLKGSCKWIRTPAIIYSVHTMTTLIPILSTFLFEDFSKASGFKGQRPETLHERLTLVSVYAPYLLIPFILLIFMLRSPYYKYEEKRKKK
Chain of Histamine H1 receptor (P35367 whole entry): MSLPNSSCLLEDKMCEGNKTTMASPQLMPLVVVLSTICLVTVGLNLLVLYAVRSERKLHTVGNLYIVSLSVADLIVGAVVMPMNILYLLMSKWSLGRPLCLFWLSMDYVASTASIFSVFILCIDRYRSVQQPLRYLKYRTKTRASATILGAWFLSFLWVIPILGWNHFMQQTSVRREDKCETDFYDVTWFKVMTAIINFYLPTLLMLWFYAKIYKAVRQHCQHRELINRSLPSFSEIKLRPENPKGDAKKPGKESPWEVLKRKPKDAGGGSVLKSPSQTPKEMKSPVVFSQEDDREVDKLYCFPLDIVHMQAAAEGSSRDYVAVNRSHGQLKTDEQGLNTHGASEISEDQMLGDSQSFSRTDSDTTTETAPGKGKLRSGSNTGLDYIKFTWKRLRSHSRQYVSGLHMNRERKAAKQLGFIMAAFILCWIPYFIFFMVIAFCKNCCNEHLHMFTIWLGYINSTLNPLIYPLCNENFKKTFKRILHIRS
Chain of Beta-3 adrenergic receptor (P13945 whole entry): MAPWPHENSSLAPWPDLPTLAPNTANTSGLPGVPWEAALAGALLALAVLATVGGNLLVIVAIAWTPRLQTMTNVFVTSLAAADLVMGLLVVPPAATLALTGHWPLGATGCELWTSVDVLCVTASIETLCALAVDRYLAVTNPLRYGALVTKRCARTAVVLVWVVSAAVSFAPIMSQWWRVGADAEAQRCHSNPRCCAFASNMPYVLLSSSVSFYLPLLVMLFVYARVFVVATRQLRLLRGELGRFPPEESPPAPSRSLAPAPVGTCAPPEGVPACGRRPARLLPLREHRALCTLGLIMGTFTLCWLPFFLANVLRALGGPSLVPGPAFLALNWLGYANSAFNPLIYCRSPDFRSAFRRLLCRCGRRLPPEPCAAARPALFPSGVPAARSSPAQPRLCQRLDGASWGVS

For `O=C(O)c1cc(-c2ccc(C3(O)CCCNCCC3)cc2)c2ccc(-c3ccc(C(F)(F)F)cc3)cc2c1`, the Ki (P2Y purinoceptor 14 [1]) was 1030 nM.

In the case of `CC(C)(C)OC(=O)NCCCCCCn1cc(CCCCN2CCC(c3ccc(-c4cc(C(=O)O)cc5cc(-c6ccc(C(F)(F)F)cc6)ccc45)cc3)CC2)nn1`, the IC50 (P2Y purinoceptor 14 [2]) is reported as 424 nM and the Ki (P2Y purinoceptor 14 [1]) is reported as 247 nM.

Molecule `CCOC(=O)N1C[C@H]2C[C@@H](C1)[C@@]2(O)c1ccc(-c2cc(C(=O)O)cc3cc(-c4ccc(C(F)(F)F)cc4)ccc23)cc1` has an IC50 (P2Y purinoceptor 14 [2]) of 81.6 nM and a Ki (P2Y purinoceptor 14 [1]) of 47.4 nM.

`O=C(O)c1cc(-c2ccc(C3CCNC3)cc2)c2ccc(-c3ccc(C(F)(F)F)cc3)cc2c1` (racemic) gave a logD at 20 h [3] of 1.6.

Molecule `CN(C)C(=O)COC(=O)c1cc(-c2ccc([C@]3(O)[C@@H]4CNC[C@H]3C4)cc2)c2ccc(-c3ccc(C(F)(F)F)cc3)cc2c1` has an IC50 (P2Y purinoceptor 14 [2]) of 4810 nM and a Ki (P2Y purinoceptor 14 [1]) of 2800 nM.

With `O=C(O)c1cc(-c2ccc(C3CCNCC3)cc2)c2ccc(-c3ccc(C(F)(F)F)cc3)cc2c1` [PPTN] the half-life at 1 µM [4] was > 720 min, the half-life at 1 µM [5] was 1.5 min and the Activity (Mus musculus [6]) was “Active”.

With `O=C(O)c1cc(-c2ccc(C3=CC4(CNC4)C3)cc2)c2ccc(-c3ccc(C(F)(F)F)cc3)cc2c1` the Ki [7] was 7300 nM, the Ki [8] was 6700 nM and the Ki (Histamine H1 receptor) was 5600 nM. The Ratio IC50 [9] was 1.64, the Ki [10] was 2200 nM and the Ki (P2Y purinoceptor 14 [1]) was 5.63 nM. For the same molecule, the Ki [11] was 5000 nM, the IC50 (P2Y purinoceptor 14 [12]) was 15.9 nM and the Ki [13] was 6800 nM. The logD at 20 h [3] was 1.9.

In the case of `CCOC(=O)N1C[C@H]2C[C@@H]1C[C@@H]2c1ccc(-c2cc(C(=O)OCC(=O)N(C)C)cc3cc(-c4ccc(C(F)(F)F)cc4)ccc23)cc1`, the Activity (Mus musculus [14]) is reported as “Active” and the Activity (Mus musculus [15]) is reported as “Active”.

For `NCCCCCCn1cc(CCCCN2CCC(c3ccc(-c4cc(C(=O)O)cc5cc(-c6ccc(C(F)(F)F)cc6)ccc45)cc3)CC2)nn1`, the IC50 (P2Y purinoceptor 14 [2]) was 116 nM and the Ki (P2Y purinoceptor 14 [1]) was 67.4 nM.
